Where two headings read alike, the source gives them in different places.

One experiment concerns pBR322 plasmid DNA. In words: DNA nicking assay. Type of experiment: biochemical. The settings on record: with Fenton's reagent; 10 µg/mL. In a few lines:
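pBR322 supercoiled plasmid (2 µL of a 50 µg/100 µL stock) mixed with 10 µL Fenton's reagent (80 mM FeCl₃, 30 mM H₂O₂, 50 mM ascorbic acid) and test compound (2–10 µg/mL) in water to 20 µL. Incubated for 30 min at 37 °C, then run on 1% agarose gel. Form I, II and III percentages were derived by densitometry. Water replaced Fenton's reagent as the negative control, and rutin served as the positive control.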

Another experiment deals with S. Typhimurium TA100. The settings on record: highest dose 250 μg/100 μL, cited from earlier work.
In another experiment the test system is MRSA. In words: Kirby-Bauer disc diffusion. It is filed as cell-based, methicillin-resistant Staphylococcus aureus. The settings on record: Staphylococcus aureus. The method in brief:
(§1)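 Kirby-Bauer method. Mueller Hinton agar plates were seeded with the test bacteria. Discs carrying 30 µg of test compound were placed on the surface and left to diffuse for 30 min at 4 °C. Plates were incubated at 37 °C, and inhibition zones were measured in mm.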
A general note: Agar diffusion results depend on both activity and mobility in agar.

The next experiment concerns S. Typhimurium TA98. The settings on record: highest dose 250 μg/100 μL, ref Sharma et al.[46]; cited from earlier work.
For the next experiment, the system named is VRE. In words: Kirby-Bauer disc diffusion. Type of experiment: cell-based, Vancomycin-resistant Enterococcus. The settings on record: HFM-2P, teicoplanin 30 µg/disc. The method in brief: as §1

As to `C[C@@H]1O[C@@H](OC[C@H]2O[C@@H](Oc3c(-c4ccc(O)c(O)c4)oc4cc(O)cc(O)c4c3=O)[C@H](O)[C@@H](O)[C@@H]2O)[C@H](O)[C@H](O)[C@H]1O` [Rutin, rutin], in the experiment with pBR322 plasmid DNA, the “Form I (supercoiled) DNA” value is 54.72% and the “Form II DNA” value was 45.27%.

In the case of `CC1OC(n2ccc(NC(=O)c3ccc(N)cc3)nc2=O)CCC1OC1OC(C)C(N(C)C)C(O)C1O` (stereo not shown) [plicacetin], the Antimutagenic activity in the experiment with S. Typhimurium TA100 (ref Devi et al.[33]) was 41.10–88.53%.

In turn, `CN[C@H](CC(C)C)C(=O)N[C@H]1C(=O)N[C@@H](CC(N)=O)C(=O)N[C@H]2C(=O)N[C@H]3C(=O)N[C@H](C(=O)N[C@H](C(=O)O)c4cc(O)cc(O)c4-c4cc3ccc4O)[C@H](O)c3ccc(c(Cl)c3)Oc3cc2cc(c3O[C@@H]2O[C@H](CO)[C@@H](O)[C@H](O)[C@H]2O[C@H]2C[C@](C)(N)[C@H](O)[C@H](C)O2)Oc2ccc(cc2Cl)[C@H]1O` [vancomycin] registered a zone of inhibition at 30 µg/disc in the experiment with MRSA of 18 mm.

In the case of salvianolic acid B, the figures for the Antimutagenic activity in the experiment with S. Typhimurium TA100 (ref Sharma et al.[46]) and in the experiment with S. Typhimurium TA98 were 41.10–88.53% and 47.87–88.11%, respectively.

Take teicoplanin: the Zone of inhibition with VRE is given as 15 mm.

Broadly, the zone of inhibition is the size of the clear area around the sample on an inoculated plate. A high value points to wide suppression of growth.

The values are drawn from article PMC12271353 (Scientific Reports, 2025).
